For assay [1], the system named is von Hippel-Lindau disease tumor suppressor/Epidermal growth factor receptor (Homo sapiens), P00533+P40337 [UNDEFINED MUTATION]. Put plainly: Protac activity at VHL/EGFR del19 mutant in human HCC827 cells assessed as induction of EGFR degradation at 1 to 33 nM incubated for 24 hrs by Western blot analysis. The assay is classed as cell-based. As to conditions: dose 1-33 nM. The essentials: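 HCC827 cells seeded at 0.5–1 × 10⁶ per well, grown 24 h, then treated at the stated concentrations for 24 h. EGFR^del19 level by Western blot with anti-EGFR antibody and β-actin loading control.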
A general note: A western blot detects proteins with antibodies after separation by electrophoresis.

In another assay the test system is HCC827. In words: Inhibition of colony formation in human HCC827 cells at 1 nM incubated for 15 days by crystal violet staining based analysis. The class given is functional, cell-based. Conditions: time 15.0 day. The essentials:
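Colony formation: 200 cells per well were seeded and incubated 24 h, then kept with compound for 15 days. After three PBS washes, cells were fixed in cold 75% ethanol and stained with 0.1% crystal violet in water for 1 h. Colonies were counted.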

Assay [2] concerns von Hippel-Lindau disease tumor suppressor/Epidermal growth factor receptor (Homo sapiens), P00533+P40337 [L858R,T790M]. Put plainly: Protac activity at VHL/EGFR L858R/T790M mutant in human H1975 cells assessed as maximal induction of degradation of EGFR incubated for 48 hrs by Western blot analysis relative to control. The assay is classed as cell-based. Conditions: NCI-H1975. The essentials:
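H1975 cells exposed to the stated concentrations for 48 h. EGFR by Western blot; n = 3. DC₅₀ by nonlinear regression, log(inhibitor) vs response.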

Assay [3] shares this test system. Put plainly: Protac activity at VHL/EGFR L858R/T790M mutant in human H1975 cells assessed as induction of degradation of EGFR by measuring reduction in Akt phosphorylation at 100 nM incubated for 48 hrs by Western blot analysis. The assay is classed as cell-based. As to conditions: NCI-H1975. A digest of the protocol:
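HCC827 or H1975 cells treated at the stated concentrations for 48 h. Lysates probed by Western blot for EGFR, P-EGFR, Akt and P-Akt (each 1:1000); n = 2.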

Molecules are shown by their SMILES. The source made the active and inactive calls. No cut-off for these calls is given here.

The results in this text go back to ChEMBL document CHEMBL4706553, “Discovery of potent small molecule PROTACs targeting mutant EGFR” (Eur J Med Chem, 2020).

With `Cc1ncsc1-c1ccc(CNC(=O)[C@@H]2C[C@@H](O)CN2C(=O)[C@@H](NC(=O)CCCCCCN2CCN(c3ccc(Nc4ncc5nc(Nc6ccccc6)n(C6CCCC6)c5n4)cc3)CC2)C(C)(C)C)cc1`, the outcome in assay [1] and in assay [3] was Active. Also, the inhibition entry in the assay with HCC827 was “Active”. The Emax in assay [2] stood at 90.3%.
